Data from ChEMBL document CHEMBL1159310, “Indole and beta-carboline alkaloids from Geissospermum sericeum” (J Nat Prod, 2002).

Assays:
KB = assay: Cytotoxicity against human KB cells after 48 hrs by MTT assay; type: cell-based
In short: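 Human KB cells (0.5 × 10^6 viable cells/mL in RPMI 1640 with 20% FCS) added to compound diluted in RPMI 1640 from […] DMSO stocks; 48 h at 37 °C. MTT (5 mg/mL) added for 15 min, supernatant discarded, cells solubilised in DMSO plus Sørensen's glycine buffer pH 10.5; OD read at 570 nm; IC50 by curve fitting.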

Plasmodium falciparum [1] = assay: Antiplasmodial activity against chloroquine-sensitive Plasmodium falciparum T9-96; type: functional, organism-based
Plasmodium falciparum [2] = assay: Antiplasmodial activity against chloroquine-resistant Plasmodium falciparum K1; type: functional, organism-based
Plasmodium falciparum [3] = assay: Selectivity for Plasmodium falciparum K1 to Plasmodium falciparum T9-96 as IC50 ratio; type: functional

Question: Which results are given for `CC[C@@H]1CN2CC[C@]34c5ccccc5N[C@H]3[C@@H](CO)[C@H]1C[C@H]24` [GEISSOSCHIZOLINE]?
Answer: IC50 (KB): > 40 µM; IC50 (Plasmodium falciparum [1]): > 40 µM; IC50 (Plasmodium falciparum [2]): > 40 µM

Question: With `CCN(CC)CCCC(C)Nc1ccnc2cc(Cl)ccc12` (centres undefined) [CHLOROQUINE] as the molecule, how does the IC50 (KB) read?
Answer: Its IC50 is 20.4 µM.

Question: Which IC50 (KB) does the source give for `CC[C@@H]1CN2CC[C@@]34C(=Nc5ccccc53)[C@@H](CO)[C@H]1C[C@H]24` here?
Answer: The IC50 was greater than 40 µM.

Question: What about the IC50 (Plasmodium falciparum [1]) of the same molecule?
Answer: Its IC50 is 35.4 µM.

Question: What about the IC50 (Plasmodium falciparum [2]) of the same molecule?
Answer: Its IC50 is 27.3 µM.

Question: Which results are given for `CCc1ccc2c3[nH]c4ccccc4c3cc[n+]2c1.[Cl-]` [FLAVOPEREIRINE]?
Answer: IC50 (KB): 10.7 µM; IC50 (Plasmodium falciparum [1]): 1.83 µM; IC50 (Plasmodium falciparum [2]): 11.5 µM; Ratio IC50 (Plasmodium falciparum [3]): 6.3

Question: How did the IC50 (KB) turn out when `CC[C@@H]1C[N+]2([O-])CC[C@]34c5ccccc5N[C@H]3[C@@H](CO)[C@H]1C[C@@H]42` (some centres undefined) was run?
Answer: Its IC50 is greater than 40 µM.

Question: What about the IC50 (Plasmodium falciparum [1]) of the same molecule?
Answer: The IC50 was greater than 40 µM.

Question: What about the IC50 (Plasmodium falciparum [2]) of the same molecule?
Answer: The IC50 was greater than 40 µM.
